Measurements reported in ChEMBL document CHEMBL1153233, “Novel substituted (Z)-5-((N-benzyl-1H-indol-3-yl)methylene)imidazolidine-2,4-diones and 5-((N-benzyl-1H-indol-3-yl)methylene)pyrimidine-2,4,6(1H,3H,5H)-triones as potent radio-sensitizing agents” (2010).

Each molecule was assayed on HT-29 (assay: Radiosensitization activity against human HT-29 cells assessed as survival relative to control).
Format: functional
How it was run: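 HT-29 colorectal adenocarcinoma cells exposed to analog at 25 µM (or DMSO vehicle) for 2 h at 37 °C, then irradiated with 4 Gy. Analog washed off, cells kept 14 days in fresh medium, colonies stained with crystal violet and counted. Surviving fraction taken as colonies over cells treated. Relative survival is survival with radiation plus analog divided by survival with radiation alone, with vehicle set at 1.0.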
`O=C1NC(=O)C(=Cc2cn(Cc3ccccc3)c3ccccc23)C(=O)N1` showed a Ratio of 1.35. With `O=C1NC(=O)C(=Cc2cn(Cc3ccc(Cl)cc3)c3ccccc23)C(=O)N1` the Ratio was 0.91. With `COc1ccc(Cn2cc(C=C3C(=O)NC(=O)NC3=O)c3ccccc32)cc1` the Ratio was 1.18. `O=C1NC(=O)C(=Cc2cn(Cc3ccccc3Br)c3ccccc23)C(=O)N1` was tested, and the Ratio was 1.14. For `O=C1NC(=O)/C(=C/c2cn(Cc3ccc(F)cc3)c3ccccc23)N1`, the Ratio was 0.91. Molecule `Cc1ccc(Cn2cc(/C=C3\NC(=O)NC3=O)c3ccccc32)cc1` has a Ratio of 1.06. `N#Cc1ccc(Cn2cc(C=C3C(=O)NC(=O)NC3=O)c3ccccc32)cc1` gave a Ratio of 0.23. `COC(=O)c1ccc(Cn2cc(C=C3C(=O)NC(=O)NC3=O)c3ccccc32)cc1` was tested, and the Ratio was 0.64. Work on `O=C1NC(=O)/C(=C/c2cn(Cc3ccccc3)c3ccc(Cl)cc23)N1` yielded a Ratio of 1.38. `O=C1NC(=O)/C(=C/c2cn(Cc3ccccc3Br)c3ccccc23)N1` showed a Ratio of 1.18. For `Cc1ccc2c(c1)c(/C=C1\NC(=O)NC1=O)cn2Cc1ccccc1`, the Ratio was 1.18. For `COc1ccc2c(c1)c(C=C1C(=O)NC(=O)NC1=O)cn2Cc1ccccc1`, the Ratio was 1.73. Molecule `O=C1NC(=O)/C(=C/c2cn(Cc3ccccc3)c3ccc(Br)cc23)N1` has a Ratio of 1.06. `O=C1NC(=O)/C(=C/c2cn(Cc3ccc([N+](=O)[O-])cc3)c3ccccc23)N1` gave a Ratio of 1.14. With `N#Cc1ccc(Cn2cc(/C=C3\NC(=O)NC3=O)c3ccccc32)cc1` the Ratio was 1.53. With `O=C1NC(=O)C(=Cc2cn(Cc3ccc([N+](=O)[O-])cc3)c3ccccc23)C(=O)N1` the Ratio was 0.44. `COC(=O)c1ccc(Cn2cc(/C=C3\NC(=O)NC3=O)c3ccccc32)cc1` gave a Ratio of 1. In the case of `COc1ccc(Cn2cc(/C=C3\NC(=O)NC3=O)c3cc(Br)ccc32)cc1`, the Ratio is reported as 1.29. Work on `O=C1NC(=O)/C(=C/c2cn(Cc3ccc(Cl)cc3)c3ccccc23)N1` yielded a Ratio of 1.44. Work on `O=C1NC(=O)/C(=C/c2cn(Cc3ccccc3)c3ccccc23)N1` yielded a Ratio of 1.3. `O=C1NC(=O)C(=Cc2cn(Cc3ccccc3)c3ccc(Cl)cc23)C(=O)N1` showed a Ratio of 1.38. For `COc1ccc2c(c1)c(/C=C1\NC(=O)NC1=O)cn2Cc1ccccc1`, the Ratio was 1.38.
